Consider 7 molecules from PubChem BioAssay AID504513 (The Scripps Research Institute Molecular Screening Center, 2011).

Common to all, as to test: PAFAH2 inhibition and serine hydrolase selectivity, late-stage follow-up, cell lysate, fluorescence, gel-based ABPP, BW5147 T-cell proteome, powder samples (AID 504513);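 further: 0% = DMSO-only band intensity and 100% = blank gel background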
For one experiment, the system named is ABHD11. Conditions: BW5147 mouse T-cell proteome, FP-Rh gel ABPP, stronger effect = higher value. In outline:
(§1)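 assay system = mouse BW5147 T-cell soluble lysate | amount = 1 mg/mL soluble protein | schedule = compound pretreatment 30 min, then 30 min probe labelling at 25 °C | measured by = in-gel fluorescence of probe-labelled bands, integrated optical density | evaluation = percent band labelling lost versus DMSO control | control set = DMSO-only sample as high, blank gel area as low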

For the next experiment, the system named is APEH. The settings on record: BW5147 mouse T-cell proteome, FP-Rh gel ABPP, stronger effect = higher value. A digest of the protocol: as §1
A further experiment relates to LYPLA1. The settings on record: BW5147 mouse T-cell proteome, FP-Rh gel ABPP, stronger effect = higher value. In outline: as §1
For a further experiment, the system named is ESD. The settings on record: BW5147 mouse T-cell proteome, FP-Rh gel ABPP, stronger effect = higher value. In outline:
as §1

Experiment [1] deals with Platelet-activating factor acetylhydrolase 2, cytoplasmic (Mus musculus) (UniProt Q8VDG7). Conditions: FP-Rh gel ABPP, stronger effect = higher value. In outline: as §1
Sequence of Platelet-activating factor acetylhydrolase 2, cytoplasmic (Mus musculus) (Q8VDG7 whole entry, looked up): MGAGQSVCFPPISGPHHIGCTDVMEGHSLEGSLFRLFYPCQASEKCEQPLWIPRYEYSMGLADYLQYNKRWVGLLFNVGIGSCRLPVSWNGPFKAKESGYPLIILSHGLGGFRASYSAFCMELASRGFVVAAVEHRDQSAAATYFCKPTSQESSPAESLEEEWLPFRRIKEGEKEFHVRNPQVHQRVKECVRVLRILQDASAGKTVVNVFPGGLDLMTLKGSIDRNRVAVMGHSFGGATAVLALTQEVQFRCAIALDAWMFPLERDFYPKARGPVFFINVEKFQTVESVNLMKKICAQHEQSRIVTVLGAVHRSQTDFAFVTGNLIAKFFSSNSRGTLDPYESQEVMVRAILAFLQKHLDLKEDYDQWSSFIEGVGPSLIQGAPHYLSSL

Calls of active or inactive are those of the source.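 How the source made its calls: active means PAFAH2 inhibition at least 50% at 0.2 µM with under 50% on each related off-target enzyme; inactive means the rest, including PAFAH2 hits that also hit off-targets.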

Take `O=C(N(c1ccccc1)c1ccccc1)n1ccnn1`: the inhibition was 100% in the experiment on ABHD11 (at 1 µM); 0% in the experiment on ABHD11 (inhibition, at 0.02 µM); 50% in the experiment on ABHD11 (inhibition, at 0.2 µM); 0% (inactive) in the experiment on APEH (at 1 µM); 0% in the experiment with APEH (inhibition, at 0.02 µM); 0% in the experiment on APEH (inhibition, at 0.2 µM). Further, the inhibition with LYPLA1 (at 1 µM) was 0% (inactive); in the experiment with LYPLA1 (inhibition, at 0.02 µM), 0%; in the experiment on LYPLA1 (inhibition, at 0.2 µM) it was 0%; in the experiment on ESD (at 1 µM) it was 0% (inactive); in the experiment with ESD (inhibition, at 0.02 µM) it was 0%; in the experiment on ESD (inhibition, at 0.2 µM), 0%. Besides, the inhibition in experiment [1] (PAFAH2, at 1 µM) is 0% (inactive); in experiment [1] (PAFAH2, inhibition, at 0.02 µM), 0%; in experiment [1] (PAFAH2, inhibition, at 0.2 µM), 0%.

`O=C(N1CCOCC1)n1ncc(C(O)(c2ccccc2)c2ccccc2)n1`: the inhibition with ABHD11 (at 1 µM) is 100%; with ABHD11 (inhibition, at 0.02 µM), 25%; in the experiment with ABHD11 (inhibition, at 0.2 µM), 100%; with APEH (at 1 µM) it was 0% (inactive); with APEH (inhibition, at 0.02 µM), 0%; with APEH (inhibition, at 0.2 µM), 0%. The inhibition with LYPLA1 (at 1 µM) was 0% (inactive); in the experiment with LYPLA1 (inhibition, at 0.02 µM) it was 0%; with LYPLA1 (inhibition, at 0.2 µM) it was 0%; in the experiment on ESD (at 1 µM) it was 0% (inactive); with ESD (inhibition, at 0.02 µM), 0%; in the experiment on ESD (inhibition, at 0.2 µM), 0%. The inhibition in experiment [1] (PAFAH2, at 1 µM) was 50%; in experiment [1] (PAFAH2, inhibition, at 0.02 µM), 0%; in experiment [1] (PAFAH2, inhibition, at 0.2 µM) it was 50%.

As to `COc1ccc2cc(-c3cnn(C(=O)N4CCCC4)n3)ccc2c1`, the inhibition is 0% (inactive) in the experiment on ABHD11 (at 1 µM); 0% in the experiment on ABHD11 (inhibition, at 0.02 µM); 0% in the experiment with ABHD11 (inhibition, at 0.2 µM); 100% (inactive) in the experiment on APEH (at 1 µM); 0% in the experiment with APEH (inhibition, at 0.02 µM); 25% in the experiment with APEH (inhibition, at 0.2 µM). Also, the inhibition in the experiment with LYPLA1 (at 1 µM) is 0% (inactive); with LYPLA1 (inhibition, at 0.02 µM), 0%; with LYPLA1 (inhibition, at 0.2 µM), 0%; in the experiment on ESD (at 1 µM), 0% (inactive); in the experiment with ESD (inhibition, at 0.02 µM), 0%; in the experiment on ESD (inhibition, at 0.2 µM), 0%. For the same molecule, the inhibition in experiment [1] (PAFAH2, at 1 µM) is 100%; in experiment [1] (PAFAH2, inhibition, at 0.02 µM) it was 0%; in experiment [1] (PAFAH2, inhibition, at 0.2 µM), 100%.

As for `CCN(CC)C(=O)n1ccnn1`, the inhibition was 0% (inactive) in the experiment with ABHD11 (at 1 µM); 0% in the experiment on ABHD11 (inhibition, at 0.02 µM); 0% in the experiment on ABHD11 (inhibition, at 0.2 µM); 0% (inactive) in the experiment with APEH (at 1 µM); 0% in the experiment with APEH (inhibition, at 0.02 µM); 0% with APEH (inhibition, at 0.2 µM). Besides, the inhibition is 0% (inactive) in the experiment on LYPLA1 (at 1 µM); 0% with LYPLA1 (inhibition, at 0.02 µM); 0% in the experiment with LYPLA1 (inhibition, at 0.2 µM); 0% (inactive) in the experiment with ESD (at 1 µM); 0% with ESD (inhibition, at 0.02 µM); 0% in the experiment with ESD (inhibition, at 0.2 µM). Also, the inhibition is 0% (inactive) in experiment [1] (PAFAH2, at 1 µM); 0% in experiment [1] (PAFAH2, inhibition, at 0.02 µM); 0% in experiment [1] (PAFAH2, inhibition, at 0.2 µM).

Consider `O=C(N1CCCC1)n1ccnn1`, for which the inhibition in the experiment on ABHD11 (at 1 µM) was 100% (inactive); in the experiment with ABHD11 (inhibition, at 0.02 µM) it was 0%; with ABHD11 (inhibition, at 0.2 µM) it was 0%; in the experiment with APEH (at 1 µM), 100% (inactive); in the experiment with APEH (inhibition, at 0.02 µM), 0%; with APEH (inhibition, at 0.2 µM), 0%. Also, the inhibition is 100% (inactive) in the experiment with LYPLA1 (at 1 µM); 0% with LYPLA1 (inhibition, at 0.02 µM); 0% in the experiment on LYPLA1 (inhibition, at 0.2 µM); 0% (inactive) with ESD (at 1 µM); 0% in the experiment on ESD (inhibition, at 0.02 µM); 0% in the experiment on ESD (inhibition, at 0.2 µM). Moreover, the inhibition in experiment [1] (PAFAH2, at 1 µM) was 100% (inactive); in experiment [1] (PAFAH2, inhibition, at 0.02 µM), 0%; in experiment [1] (PAFAH2, inhibition, at 0.2 µM), 0%.

Turning to `O=C(N1CCOCC1)n1ccnn1`, the inhibition is 100% with ABHD11 (at 1 µM); 0% in the experiment with ABHD11 (inhibition, at 0.02 µM); 50% in the experiment with ABHD11 (inhibition, at 0.2 µM); 0% (inactive) in the experiment on APEH (at 1 µM); 0% in the experiment with APEH (inhibition, at 0.02 µM); 0% in the experiment on APEH (inhibition, at 0.2 µM). For the same molecule, the inhibition with LYPLA1 (at 1 µM) was 0% (inactive); with LYPLA1 (inhibition, at 0.02 µM) it was 0%; with LYPLA1 (inhibition, at 0.2 µM), 0%; with ESD (at 1 µM), 0% (inactive); in the experiment with ESD (inhibition, at 0.02 µM), 0%; with ESD (inhibition, at 0.2 µM) it was 0%. Besides, the inhibition is 100% (inactive) in experiment [1] (PAFAH2, at 1 µM); 0% in experiment [1] (PAFAH2, inhibition, at 0.02 µM); 0% in experiment [1] (PAFAH2, inhibition, at 0.2 µM).

Regarding `O=C(N1CCCC1)n1ncc(-c2ccc(-c3ccccc3)cc2)n1`, the inhibition was 0% (inactive) in the experiment on ABHD11 (at 1 µM); 0% in the experiment with ABHD11 (inhibition, at 0.02 µM); 0% in the experiment on ABHD11 (inhibition, at 0.2 µM); 0% (inactive) with APEH (at 1 µM); 0% in the experiment on APEH (inhibition, at 0.02 µM); 0% in the experiment with APEH (inhibition, at 0.2 µM). The inhibition in the experiment with LYPLA1 (at 1 µM) is 0% (inactive); in the experiment on LYPLA1 (inhibition, at 0.02 µM), 0%; in the experiment with LYPLA1 (inhibition, at 0.2 µM), 0%; with ESD (at 1 µM), 0% (inactive); with ESD (inhibition, at 0.02 µM) it was 0%; with ESD (inhibition, at 0.2 µM), 0%. The inhibition was 100% in experiment [1] (PAFAH2, at 1 µM); 100% in experiment [1] (PAFAH2, inhibition, at 0.02 µM); 100% in experiment [1] (PAFAH2, inhibition, at 0.2 µM).
